Reference: ChEMBL document CHEMBL4406847, “Tryptoline-based benzothiazoles re-sensitize MRSA to β-lactam antibiotics” (Bioorg Med Chem, 2019)
Converted amounts (≈) assume the structure as drawn.

What was measured:
[1] = tested on: Staphylococcus aureus; test: Ratio of MIC for antibacterial activity against methicillin resistant Staphylococcus aureus ATCC BAA-44 to MEC for potentiation of cefazolin induced antibacterial activity against methicillin resistant Staphylococcus aureus ATCC BAA-44; assay type: functional
In short: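 Compound MIC alone (CLSI broth microdilution) divided by its MRC with cefazolin at the 8 μg/mL breakpoint, both against MRSA BAA-44; each confirmed in triplicate.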

[2] = tested on: Staphylococcus aureus; test: Antibacterial activity against methicillin resistant Staphylococcus aureus ATCC BAA-44 after 18 hrs by broth microdilution method; assay type: functional; conditions: ATCC BAA-44, 18 h
In short: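 Compound alone, MIC by standard CLSI broth microdilution; lowest concentration with no growth, reported in μg/mL; confirmed in triplicate.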

[3] = tested on: Staphylococcus aureus; test: Potentiation of cefazolin induced antibacterial activity against methicillin resistant Staphylococcus aureus ATCC BAA-44 assessed as minimum resensitizing concentration after 18 hrs by broth microdilution method; assay type: functional; conditions: ATCC BAA-44, 18 h, read-out: MEC
In short: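 Compound titrated in the presence of cefazolin at its CLSI breakpoint (8 μg/mL); MRC is the compound concentration at which no overnight growth occurs, in μg/mL; confirmed in triplicate.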

[4] = tested on: HeLa; test: Cytotoxicity against human HeLa cells assessed as cell growth inhibition measured after 24 hrs by Celltiter Glo luminescent assay; assay type: cell-based; conditions: hela, 24 h

Row | Compound | Ratio [1] | MIC [2] [µg/mL] | minimal effective concentration [3] [µg/mL] | GI50 [4] [µg/mL]
1 | S=C(Nc1ccc(Cl)cc1)N1CCc2c([nH]c3ccc(Cl)cc23)C1 | 2 | 4 (≈ 10.6 µM) | 2 | 
2 | CN(C)CC1CN(c2nc3ccc(Cl)cc3s2)Cc2[nH]c3ccc(Cl)cc3c21 (racemic) |  | 2 (≈ 4.64 µM) | 1 | 5.2 (≈ 12.1 µM)
3 | CCOC(=O)C1c2[nH]c3ccc(Cl)cc3c2CCN1c1nc2ccc(Cl)cc2s1 (centres undefined) |  |  | > 64 | 
4 | Clc1ccc2nc(N3CCc4c([nH]c5ccc(Cl)cc45)C3)sc2c1 | 32 | > 64 | 2 | 13.2 (≈ 35.3 µM)
5 | FC(F)(F)c1cccc2sc(N3CCc4c([nH]c5ccc(Cl)cc45)C3)nc12 | 32 | > 32 | 1 | 8 (≈ 19.6 µM)
6 | Cn1c(N2CCc3c([nH]c4ccc(Cl)cc34)C2)nc2ccc(C(F)(F)F)cc21 |  |  | > 64 | 
7 | FC(F)(F)Oc1ccc(NC(=S)N2CCc3c([nH]c4ccc(Cl)cc34)C2)cc1 | 2 |  | 1 | 
8 | Cn1c(N2CCc3c([nH]c4ccc(Cl)cc34)C2)nc2ccc(Cl)cc21 |  |  | > 64 | 
9 | Cn1c(N2CCc3c([nH]c4ccc(Cl)cc34)C2)nc2ccccc21 |  |  | > 64 | 
10 | FC(F)(F)c1ccc2nc(N3CCc4c([nH]c5ccc(Cl)cc45)C3)sc2c1 |  | > 64 | 0.5 | 4.6 (≈ 11.3 µM)
11 | FC(F)(F)c1cnc2nc(N3CCc4c([nH]c5ccc(Cl)cc45)C3)sc2c1 |  |  | > 64 | 
12 | Clc1ccc2[nH]c3c(c2c1)CCN(c1nc2cccc(Cl)c2s1)C3 |  | 4 (≈ 10.7 µM) | 1 | 6.7 (≈ 17.9 µM)
13 | Clc1cc(Cl)c2nc(N3CCc4c([nH]c5ccc(Cl)cc45)C3)sc2c1 |  | 2 (≈ 4.89 µM) | 1 | 16.1 (≈ 39.4 µM)
14 | Clc1ccc2c3c([nH]c2c1)CN(c1nc2ccc(Cl)cc2s1)CC3 |  |  | > 64 | 
15 | Clc1ccc2sc(N3CCc4c([nH]c5ccc(Cl)cc45)C3)nc2c1 | 0 |  | > 64 | 
16 | NCC1CN(c2nc3ccc(Cl)cc3s2)Cc2[nH]c3ccc(Cl)cc3c21 (racemic) |  |  | 1 | 1.5 (≈ 3.72 µM)
17 | FC(F)(F)c1cc(Br)cc2sc(N3CCc4c([nH]c5ccc(Cl)cc45)C3)nc12 |  | 4 (≈ 8.22 µM) | 0.5 | 5.9 (≈ 12.1 µM)
18 | C[N+](C)(C)CC1CN(c2nc3ccc(Cl)cc3s2)Cc2[nH]c3ccc(Cl)cc3c21.[I-] (racemic) |  | 8 | 4 | 18
19 | NCCOc1cc(Cl)c2nc(N3CCc4c([nH]c5ccc(Cl)cc45)C3)sc2c1 |  | 8 (≈ 18.5 µM) | 4 | 
20 | Clc1ccc2nc(N3CCc4c([nH]c5c(Cl)cccc45)C3)sc2c1 |  | > 16 | 16 | 
21 | CNc1cc(C(F)(F)F)c2nc(N3CCc4c([nH]c5ccc(Cl)cc45)C3)sc2c1 |  | > 32 | 2 | 15.4 (≈ 35.2 µM)
22 | O=C(O)C1CN(c2nc3ccc(Cl)cc3s2)Cc2[nH]c3ccc(Cl)cc3c21 (racemic) | 0 | 32 (≈ 76.5 µM) | 16 | 65 (≈ 155 µM)
23 | COc1ccc2[nH]c3c(c2c1)CCN(c1nc2ccc(Cl)cc2s1)C3 |  |  | > 64 | 
24 | Clc1ccc2[nH]c3c(c2c1)CCN(c1nc2c(Cl)cccc2s1)C3 | 32 | > 64 | 2 | 27.7 (≈ 74 µM)
25 | CCOC(=O)c1ccc2nc(N3CCc4c([nH]c5ccc(Cl)cc45)C3)sc2c1 |  |  | > 64 | 
26 | COc1cc(Cl)c2nc(N3CCc4c([nH]c5ccc(Cl)cc45)C3)sc2c1 |  |  | > 32 | 
27 | Clc1ccc2[nH]c3c(c2c1)CCN(c1nc2ccccc2o1)C3 | 0 |  | > 64 | 

Row | Compound | Ratio [1] | MIC [2] [µg/mL] | minimal effective concentration [3] [µg/mL] | GI50 [4] [µg/mL]
28 | NCCNCC1CN(c2nc3ccc(Cl)cc3s2)Cc2[nH]c3ccc(Cl)cc3c21 (racemic) |  |  | 2 | 2.4 (≈ 5.38 µM)
29 | FC(F)(F)c1ccc2nc(N3CCc4c([nH]c5ccc(Cl)cc45)C3)oc2c1 | 0 |  | > 64 | 
30 | FC(F)(F)c1ccc(NC(=S)N2CCc3c([nH]c4ccc(Cl)cc34)C2)cc1 | 2 | 2 (≈ 4.88 µM) | 1 | 
31 | Cl.NCCNc1cc(C(F)(F)F)c2nc(N3CCc4c([nH]c5ccc(Cl)cc45)C3)sc2c1 |  |  | 1 | 7.4
32 | COC(=O)C1CN(c2nc3ccc(Cl)cc3s2)Cc2[nH]c3ccc(Cl)cc3c21 (racemic) | 32 | > 32 | 1 | 6.6 (≈ 15.3 µM)
33 | Oc1cc(Cl)c2nc(N3CCc4c([nH]c5ccc(Cl)cc45)C3)sc2c1 |  | > 32 | 8 | 5.5 (≈ 14.1 µM)
34 | Clc1ccc2[nH]c3c(c2c1)CCN(c1nc2ncccc2s1)C3 |  |  | > 64 | 
35 | Clc1ccc2nc(N3CCc4c([nH]c5cccc(Cl)c45)C3)sc2c1 |  | > 16 | 16 | 
36 | CN(C)C(=O)C1CN(c2nc3ccc(Cl)cc3s2)Cc2[nH]c3ccc(Cl)cc3c21 (racemic) | 0 |  | > 32 | 
37 | Cl.NCCSCC1CN(c2nc3ccc(Cl)cc3s2)Cc2[nH]c3ccc(Cl)cc3c21 (racemic) |  |  | 1 | 3.8
38 | Nc1ccc2nc(N3CCc4c([nH]c5ccc(Cl)cc45)C3)sc2c1 |  |  | > 64 | 
39 | COCOCC1CN(c2nc3ccc(Cl)cc3s2)Cc2[nH]c3ccc(Cl)cc3c21 (racemic) |  |  | 2 | 7 (≈ 15.6 µM)
40 | Cl.NCC(=O)Nc1cc(Cl)c2nc(N3CCc4c([nH]c5ccc(Cl)cc45)C3)sc2c1 |  |  | 2 | 14.8
41 | N=CNCC1CN(c2nc3ccc(Cl)cc3s2)Cc2[nH]c3ccc(Cl)cc3c21 (racemic) |  | 4 (≈ 9.29 µM) | 2 | 3.8 (≈ 8.83 µM)
42 | Cc1ccc2nc(N3CCc4c([nH]c5ccc(Cl)cc45)C3)sc2c1 | 0 |  | > 64 | 
43 | CCn1c2c(c3cc(Cl)ccc31)CCN(c1nc3ccc(Cl)cc3s1)C2 |  |  | > 64 | 
44 | Clc1ccc2nc(N3CCc4c([nH]c5ccc(Br)cc45)C3)sc2c1 |  | 4 (≈ 9.55 µM) | 1 | 
45 | Clc1ccc2[nH]c3c(c2c1)CCN(c1nc2c(Cl)cc(Br)cc2s1)C3 |  | > 32 | 8 | 22 (≈ 48.5 µM)
46 | Clc1ccc2[nH]c3c(c2c1)CCN(c1nc2ccc(Br)cc2s1)C3 |  | > 64 | 2 | 5.1 (≈ 12.2 µM)
47 | Cl.Nc1cc(C(F)(F)F)c2nc(N3CCc4c([nH]c5ccc(Cl)cc45)C3)sc2c1 |  | 16 | 2 | 32
48 | Clc1ccc2[nH]c3c(c2c1)CCN(c1nc2ccccc2s1)C3 | 0 |  | > 64 | 
49 | Clc1ccc2nc(N3CCc4c([nH]c5ccc(Cl)cc45)C3)oc2c1 | 0 |  | > 64 | 
50 | Fc1ccc2[nH]c3c(c2c1)CCN(c1nc2ccc(Cl)cc2s1)C3 |  |  | > 64 | 
51 | OCC1CN(c2nc3ccc(Cl)cc3s2)Cc2[nH]c3ccc(Cl)cc3c21 (racemic) |  |  | 2 | 10.8 (≈ 26.7 µM)
52 | FC(F)(F)Oc1ccc2nc(N3CCc4c([nH]c5ccc(Cl)cc45)C3)sc2c1 | 0 |  | 1 | 7.3 (≈ 17.2 µM)
53 | Clc1ccc2[nH]c3c(c2c1)CCN(c1nc2c(Cl)c(Cl)c(Cl)cc2s1)C3 |  | 2 (≈ 4.51 µM) | 1 | 11.7 (≈ 26.4 µM)
